According to ChEMBL document CHEMBL1124811, “Cyclic hexapeptide oxytocin antagonists. Potency-, selectivity-, and solubility-enhancing modifications” (J Med Chem, 1990):
Values after ≈ are worked out from the molar mass of the structure shown. Non-standard residues stand in square brackets, D forms with d. Residues, ends and D or L forms follow the SMILES beside them. Piz(1,6-dehydro) = O=C(O)[C@@H]1CCC=NN1; dPiz(1,6-dehydro) = O=C(O)[C@H]1CCC=NN1; dNMeF = CN[C@H](Cc1ccccc1)C(=O)O; Pip = O=C(O)[C@@H]1CCCCN1; dPip = O=C(O)[C@H]1CCCCN1; Orn = NCCC[C@H](N)C(=O)O

Tests used:
Oxytocin receptor = target: T1, Oxytocin receptor (Rattus norvegicus, UniProt P70536); experiment: Inhibition of [3H]- oxytocin binding to rat uterine Oxytocin receptor
T1 sequence (P70536 whole entry): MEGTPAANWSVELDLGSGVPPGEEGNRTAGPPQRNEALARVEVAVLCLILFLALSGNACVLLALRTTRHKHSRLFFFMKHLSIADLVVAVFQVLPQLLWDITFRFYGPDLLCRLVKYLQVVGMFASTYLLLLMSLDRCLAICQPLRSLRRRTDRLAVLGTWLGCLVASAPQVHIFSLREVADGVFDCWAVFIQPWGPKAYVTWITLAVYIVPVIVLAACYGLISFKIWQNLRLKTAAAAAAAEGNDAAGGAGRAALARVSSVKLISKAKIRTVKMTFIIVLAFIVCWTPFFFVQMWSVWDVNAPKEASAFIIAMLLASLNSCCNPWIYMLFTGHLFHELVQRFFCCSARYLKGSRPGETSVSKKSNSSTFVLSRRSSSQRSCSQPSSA
In short: (§1)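 Radioligand competition binding. Ki derived from IC50 values from competition curves; reported as group means ± SEM of three or more replicate determinations unless noted otherwise.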

Vasopressin V2 receptor = Vasopressin V2 receptor (Rattus norvegicus, UniProt Q00788); experiment: Inhibition of [3H]arginine vasopressin binding to rat kidney medulla Vasopressin V2 receptor; in short: as §1
Chain of Vasopressin V2 receptor (Q00788 whole entry): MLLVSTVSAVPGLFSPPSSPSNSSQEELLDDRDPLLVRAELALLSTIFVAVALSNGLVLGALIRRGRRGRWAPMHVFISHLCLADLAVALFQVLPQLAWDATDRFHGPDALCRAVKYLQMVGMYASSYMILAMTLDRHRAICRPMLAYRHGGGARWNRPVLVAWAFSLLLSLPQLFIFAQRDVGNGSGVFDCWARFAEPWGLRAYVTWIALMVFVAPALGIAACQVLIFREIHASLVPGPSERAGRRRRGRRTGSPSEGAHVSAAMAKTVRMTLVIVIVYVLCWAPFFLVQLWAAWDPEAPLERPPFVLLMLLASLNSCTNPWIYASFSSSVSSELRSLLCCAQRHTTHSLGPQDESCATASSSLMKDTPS

Vasopressin V1 receptor = Vasopressin V1 receptor (Rattus norvegicus, UniProt P48974+P30560); experiment: Inhibition of [3H]arginine vasopressin binding to rat liver Vasopressin V1 receptor; in short: as §1
[1] = Solubility at 25 degree C and pH of 7.4; format: physicochemical; conditions: pH 7.4; read-out: S
[2] = target: T2, Oxytocin receptor (Rattus norvegicus) (UniProt P70536); experiment: Inhibition of binding of [3H]- oxytocin to rat uterine Oxytocin receptor; conditions: concentration not given here; in short: as §1
T2 sequence (whole entry): T1 sequence (P70536 whole entry)

[3] = target: Vasopressin V1 receptor (Rattus norvegicus) (UniProt P48974+P30560); experiment: Inhibition of binding of [3H]-arginine vasopressin to rat liver Vasopressin V1 receptor at a concentration of 10000 nM
Chain of Vasopressin V1 receptor (Rattus norvegicus) (P30560 whole entry, looked up): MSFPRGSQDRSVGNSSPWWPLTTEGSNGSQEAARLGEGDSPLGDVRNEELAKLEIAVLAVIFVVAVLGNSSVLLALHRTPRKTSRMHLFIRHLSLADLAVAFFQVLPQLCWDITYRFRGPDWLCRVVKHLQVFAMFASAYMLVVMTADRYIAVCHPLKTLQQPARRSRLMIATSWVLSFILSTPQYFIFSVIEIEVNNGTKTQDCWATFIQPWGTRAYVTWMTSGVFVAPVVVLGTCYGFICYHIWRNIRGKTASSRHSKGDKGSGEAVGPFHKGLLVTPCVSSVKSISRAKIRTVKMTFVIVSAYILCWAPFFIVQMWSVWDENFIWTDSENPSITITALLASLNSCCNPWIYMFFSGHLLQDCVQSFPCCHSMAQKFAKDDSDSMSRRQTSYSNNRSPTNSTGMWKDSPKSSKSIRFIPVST
Chain of Vasopressin V1 receptor (Rattus norvegicus) (P48974 whole entry, looked up): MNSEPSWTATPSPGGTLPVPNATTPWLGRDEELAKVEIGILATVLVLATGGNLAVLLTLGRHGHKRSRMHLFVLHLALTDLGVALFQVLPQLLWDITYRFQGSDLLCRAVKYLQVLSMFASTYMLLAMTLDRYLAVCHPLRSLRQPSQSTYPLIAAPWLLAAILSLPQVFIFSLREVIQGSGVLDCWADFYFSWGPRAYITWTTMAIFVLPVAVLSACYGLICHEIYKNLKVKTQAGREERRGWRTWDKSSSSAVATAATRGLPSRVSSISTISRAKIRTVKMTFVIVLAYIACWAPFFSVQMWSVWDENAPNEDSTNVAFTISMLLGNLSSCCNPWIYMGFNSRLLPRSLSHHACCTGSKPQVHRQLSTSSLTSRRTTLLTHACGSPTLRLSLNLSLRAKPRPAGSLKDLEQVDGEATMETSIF

[4] = target: Vasopressin V2 receptor (Rattus norvegicus) (UniProt Q00788); experiment: Inhibition of binding of [3H]-arginine vasopressin to rat kidney medulla Vasopressin V2 receptor at a concentration of 10000 nM
Chain of Vasopressin V2 receptor (Rattus norvegicus) (Q00788 whole entry): as the sequence (Q00788 whole entry) above

[5] = Solubility at 25 degree C and pH of 10.8; format: physicochemical; conditions: pH 10.8; read-out: S
[6] = Solubility at 25 degree C and pH of 5.0; format: physicochemical; conditions: pH 5; read-out: S
[7] = Solubility at 25 degree C and pH of 7.0; format: physicochemical; conditions: pH 7; read-out: S

| SMILES | Ki (Oxytocin receptor) [nM] | Ki (Vasopressin V2 receptor) [nM] | Ki (Vasopressin V1 receptor) [nM] | also measured |
| --- | --- | --- | --- | --- |
| C[C@@H]1NC(=O)[C@@H](Cc2ccccc2)NC(=O)[C@@H]2CCCN2C(=O)[C@@H](Cc2ccccc2)N(C)C(=O)[C@@H]2CCCCN2C(=O)[C@H]2CCCCN2C1=O (cyclo(A[dPip][Pip][dNMeF]P[dF])) | 12000 | > 30000 | > 30000 | – |
| CC[C@H](C)[C@@H]1NC(=O)[C@@H](Cc2ccccc2)NC(=O)[C@@H]2CCCN2C(=O)[C@@H](Cc2ccccc2)N(C)C(=O)[C@@H]2CCCCN2C(=O)[C@H]2CCCCN2C1=O | 83 | 1600 | 890 | solubility [1]: 2 µg/mL (≈ 2.7 µM) |
| CC[C@H](C)[C@@H]1NC(=O)[C@@H](C)NC(=O)[C@@H]2CCCN2C(=O)[C@@H](Cc2ccccc2)NC(=O)[C@@H]2CCCCN2C(=O)[C@H]2CCCCN2C1=O (cyclo(I[dPip][Pip][dF]P[dA])) | – | – | – | inhibition [2]: 0%; inhibition [3]: 0%; inhibition [4]: 4% |
| CC[C@H](C)[C@@H]1NC(=O)[C@@H](Cc2ccccc2)NC(=O)[C@@H]2CCCN2C(=O)[C@@H](Cc2ccccc2)NC(=O)[C@@H]2CCCCN2C(=O)[C@H]2CCCCN2C1=O (cyclo(I[dPip][Pip][dF]P[dF])) | 140 | 4500 | 1600 | – |
| CC[C@H](C)[C@@H]1NC(=O)[C@@H](Cc2c[nH]c3ccccc23)NC(=O)[C@@H]2CCCN2C(=O)[C@@H](Cc2ccccc2)N(C)C(=O)[C@@H]2CCCCN2C(=O)[C@H]2CCCCN2C1=O (cyclo(I[dPip][Pip][dNMeF]P[dW])) | 8.1 | 260 | 3500 | – |
| CC[C@H](C)[C@@H]1NC(=O)[C@@H](Cc2ccccc2)NC(=O)[C@@H]2CCCN2C(=O)[C@@H](Cc2ccccc2)N(C)C(=O)[C@@H]2CCCN2C(=O)[C@H]2CCCN2C1=O (cyclo([dNMeF]P[dF]I[dP]P)) | 1400 | 33000 | 9300 | – |
| CC[C@H](C)[C@@H]1NC(=O)[C@@H](Cc2c[nH]c3ccccc23)NC(=O)[C@@H]2CCCN2C(=O)[C@@H](Cc2c[nH]cn2)NC(=O)[C@@H]2CCCCN2C(=O)[C@H]2CCCCN2C1=O (cyclo(I[dPip][Pip][dH]P[dW])) | – | 1800 | 2200 | solubility [5]: 110 µg/mL (≈ 146 µM); solubility [6]: 2000 µg/mL (≈ 2650 µM) |
| CCOc1ccc(C[C@H]2NC(=O)[C@@H]3CCCN3C(=O)[C@@H](Cc3ccccc3)N(C)C(=O)[C@@H]3CCCCN3C(=O)[C@H]3CCCCN3C(=O)[C@H]([C@@H](C)CC)NC2=O)cc1 (cyclo(I[dPip][Pip][dNMeF]P[dY](Et))) | 49 | 250 | 20000 | – |
| CC[C@H](C)[C@@H]1NC(=O)[C@@H](Cc2c[nH]c3ccccc23)NC(=O)[C@@H]2CCCN2C(=O)[C@@H](Cc2ccccc2)N(C)C(=O)[C@H](CCCN)NC(=O)[C@H]2CCCCN2C1=O (cyclo(I[dPip][Orn][dNMeF]P[dW])) | 49 | 500 | 1000 | – |
| CC[C@H](C)[C@@H]1NC(=O)[C@@H](Cc2ccc3ccccc3c2)NC(=O)[C@@H]2CCCN2C(=O)[C@@H](Cc2c[nH]cn2)NC(=O)[C@@H]2CCCCN2C(=O)[C@H]2CCCCN2C1=O | 1.6 | 320 | 760 | – |
| CC[C@H](C)[C@@H]1NC(=O)[C@@H](Cc2ccccc2)NC(=O)[C@@H]2CCCN2C(=O)[C@@H](Cc2ccccc2)N(C)C(=O)[C@@H]2CCC=NN2C(=O)[C@H]2CCC=NN2C1=O (cyclo(I[dPiz(1,6-dehydro)][Piz(1,6-dehydro)][dNMeF]P[dF])) | 7.3 | – | – | solubility [7]: 68 µg/mL (≈ 92 µM) |
| CC[C@H](C)[C@@H]1NC(=O)[C@@H](Cc2ccccc2)NC(=O)[C@@H]2CCCN2C(=O)[C@@H](C)N(C)C(=O)[C@@H]2CCCCN2C(=O)[C@H]2CCCCN2C1=O | 490 | > 10000 | > 10000 | – |
